Measurements reported in ChEMBL document CHEMBL1140903, “Reactions of functionalized sulfonamides: application to lowering the lipophilicity of cytosolic phospholipase A2alpha inhibitors” (J Med Chem, 2009).
Active and inactive are the calls of the source. The calls are words filed in the database; no cut-off is given here.

Tests used:
[1] = target: T1, Cytosolic phospholipase A2 (Homo sapiens, UniProt P47712); experiment: Inhibition of human cytosolic PLA2alpha by GLU micelle assay
T1 sequence (P47712 whole entry): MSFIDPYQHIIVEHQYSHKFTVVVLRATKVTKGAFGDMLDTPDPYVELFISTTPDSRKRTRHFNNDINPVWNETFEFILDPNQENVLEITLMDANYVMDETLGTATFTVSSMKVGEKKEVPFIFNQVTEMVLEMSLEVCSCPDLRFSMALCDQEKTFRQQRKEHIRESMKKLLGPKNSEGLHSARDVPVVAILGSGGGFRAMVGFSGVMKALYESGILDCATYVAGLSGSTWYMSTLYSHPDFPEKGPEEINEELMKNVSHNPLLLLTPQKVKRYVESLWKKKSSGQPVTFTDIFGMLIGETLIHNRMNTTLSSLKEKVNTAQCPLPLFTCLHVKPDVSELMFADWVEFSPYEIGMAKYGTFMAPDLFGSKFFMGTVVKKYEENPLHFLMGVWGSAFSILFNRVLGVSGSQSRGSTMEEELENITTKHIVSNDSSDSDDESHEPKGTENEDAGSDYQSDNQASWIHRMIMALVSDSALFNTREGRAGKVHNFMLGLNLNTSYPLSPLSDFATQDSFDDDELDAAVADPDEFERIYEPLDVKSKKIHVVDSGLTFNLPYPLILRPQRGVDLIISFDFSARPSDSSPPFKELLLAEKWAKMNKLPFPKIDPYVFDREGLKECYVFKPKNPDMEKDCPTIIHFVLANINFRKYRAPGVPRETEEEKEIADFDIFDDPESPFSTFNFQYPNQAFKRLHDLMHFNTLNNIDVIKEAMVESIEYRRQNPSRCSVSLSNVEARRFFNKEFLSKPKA
Outline: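 Purified human cPLA2α with the substrate 7-hydroxycoumarinyl-γ-linolenate (GLU), presented in micelles containing a high concentration of detergent and lipid. IC50 is taken from at least two runs, each run the mean of duplicate assays.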

[2] = test system: Blood; experiment: Inhibition of A23187-induced TBX2 release in Sprague-Dawley rat whole blood; format: functional, tissue-based
Outline: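 Rat whole blood is stimulated with calcium ionophore A23187, and thromboxane B2 is the read-out (cPLA2α- and COX-1-dependent). IC50 is taken from at least two runs, each run the mean of triplicate assays.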

[3] = test system: Blood; experiment: Inhibition of A23187-induced TBX2 release in human whole blood at 10 uM; format: functional
[4] = test system: MC9; experiment: Inhibition of IgE-specific antigen-induced LBT4 release in mouse MC9 cells at 1.0 uM
[5] = test system: MC9; experiment: Inhibition of arachidonic acid-induced PGF2-alpha release in mouse MC9 cells at 1.0 uM
[6] = test system: MC9; experiment: Inhibition of IgE-specific antigen-induced PGF2-alpha release in mouse MC9 cells at 1.0 uM
[7] = test system: MC9; experiment: Inhibition of IgE-specific antigen-induced LBT4 release in mouse MC9 cells at 0.11 uM
[8] = test system: MC9; experiment: Inhibition of IgE-specific antigen-induced PGF2alpha release in mouse MC9 cells at 0.11 uM
[9] = test system: Rattus norvegicus; experiment: Plasma concentration in carrageenan-induced paw edema Sprague-Dawley rat model at 15 mg/kg, iv; format: ADME, organism-based; set-up: dose 15 mg/kg, route intravenous; conditions: in vivo
Outline: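 Plasma concentration is measured in end-bleed samples taken 3 h after iv dosing in 50/50 PEG/DMSO in the carrageenan paw edema model. Values are means from five animals.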

[10] = test system: Rattus norvegicus; experiment: Antiinflammatory activity against carrageenan-induced paw edema in Sprague-Dawley rat at 15 mg/kg, iv; format: functional
Outline: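 Rat carrageenan paw edema after iv dosing in 50/50 PEG/DMSO, with paw swelling assessed 3 h after dosing. Groups of 10 animals; naproxen was used to define maximal % inhibition.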

[11] = test system: MC9; experiment: Inhibition of IgE-specific antigen-induced LBT4 release in mouse MC9 cells at 0.037 uM
[12] = test system: MC9; experiment: Inhibition of IgE-specific antigen-induced PGF2-alpha release in mouse MC9 cells at 0.037 uM
[13] = test system: MC9; experiment: Inhibition of IgE-specific antigen-induced LBT4 release in mouse MC9 cells at […]
[14] = test system: MC9; experiment: Inhibition of IgE-specific antigen-induced PGF2alpha release in mouse MC9 cells at […]
[15] = test system: MC9; experiment: Inhibition of arachidonic acid-induced PGF2-alpha release in mouse MC9 cells
[16] = test system: MC9; experiment: Inhibition of IgE-specific antigen-induced PGF2-alpha release in mouse MC9 cells
[17] = test system: MC9; experiment: Inhibition of IgE-specific antigen-induced LBT4 release in mouse MC9 cells at […]; remark: listed apart in the source
[18] = test system: MC9; experiment: Inhibition of IgE-specific antigen-induced PGF2alpha release in rat MC9 cells at 0.20 uM; conditions: Mus musculus, MC9, read-out: INH
[19] = test system: Rattus norvegicus; experiment: Antiinflammatory activity against carrageenan-induced paw edema in Sprague-Dawley rat at 10 mg/kg, iv; conditions: read-out: INH
[20] = test system: MC9; experiment: cells; conditions: Mus musculus, MC9, read-out: INH
[21] = test system: Rattus norvegicus; experiment: Plasma concentration in carrageenan-induced paw edema Sprague-Dawley rat model at 15 mg/kg, iv; conditions: in vivo
[22] = test system: MC9; experiment: Inhibition of IgE-specific antigen-induced LBT4 release in mouse MC9 cells at 0.5 uM
[23] = test system: MC9; experiment: Inhibition of arachidonic acid-induced PGF2-alpha release in mouse MC9 cells at 0.5 uM
[24] = test system: MC9; experiment: Inhibition of IgE-specific antigen-induced PGF2alpha release in mouse MC9 cells at 0.5 uM
[25] = test system: Blood; experiment: Inhibition of A23187-induced TBX2 release in human whole blood; format: functional, tissue-based
Outline: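 Human whole blood is stimulated with calcium ionophore A23187 at a higher concentration than in the rat whole blood assay. Thromboxane production is the read-out.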

[26] = test system: MC9; experiment: Inhibition of IgE-specific antigen-induced LBT4 release in mouse MC9 cells at 0.333 uM
[27] = test system: MC9; experiment: Inhibition of IgE-specific antigen-induced PGF2-alpha release in rat MC9 cells at 0.0005 uM; format: functional; conditions: Mus musculus
[28] = test system: MC9; experiment: Inhibition of arachidonic acid-induced PGF2-alpha release in rat MC9 cells at 0.0005 uM; format: functional; conditions: Mus musculus
[29] = test system: MC9; experiment: Inhibition of arachidonic acid-induced PGF2alpha release in mouse MC9 cells at 0.30 uM
[30] = test system: MC9; experiment: Inhibition of IgE-specific antigen-induced PGF2-alpha release in mouse MC9 cells at 0.40 uM

| SMILES | IC50 [1] [nM] | IC50 [2] [nM] | inhibition at 1 µM [5] [%] | inhibition at 0.11 µM [7] [%] | inhibition at 0.11 µM [8] [%] | also measured |
| --- | --- | --- | --- | --- | --- | --- |
| O=C(O)c1ccc(OCCc2c(CCNS(=O)(=O)CCn3cnnn3)n(C(c3ccccc3)c3ccccc3)c3ccc(Cl)cc23)cc1 | 470 | 5600 | -5 |  |  | inhibition at 10 µM [3]: < 25%; inhibition at 1 µM [4]: 59%; inhibition at 1 µM [6]: 19% |
| O=C(O)c1ccc(OCCc2c(CCNS(=O)(=O)C[S+]([O-])c3ccc(Cl)c(Cl)c3)n(C(c3ccccc3)c3ccccc3)c3ccc(Cl)cc23)cc1 (stereo unspecified) | 180 | 560 | 1.4 | 55 | 45 |  |
| CC1CCC(C)N1CCS(=O)(=O)NCCc1c(CCOc2ccc(C(=O)O)cc2)c2cc(Cl)ccc2n1C(c1ccccc1)c1ccccc1 (stereo unspecified) | 130 | 74 | -2 | 80 | 69 | concentration [9]: 232 nM; inhibition in vivo at 15 mg/kg [10]: 37% |
| O=C(O)c1ccc(OCCc2c(CCNS(=O)(=O)CSc3ccc(Cl)c(Cl)c3)n(C(c3ccccc3)c3ccccc3)c3ccc(Cl)cc23)cc1 | 240 | 140 | 33 |  |  | inhibition at 0.037 µM [11]: 64%; inhibition at 0.037 µM [12]: 48% |
| CC1CCCCN1CCS(=O)(=O)NCCc1c(CCOc2ccc(C(=O)O)cc2)c2cc(Cl)ccc2n1C(c1ccccc1)c1ccccc1 (stereo unspecified) | 120 | 57 | 14 |  |  | inhibition at 0.037 µM [11]: 62%; inhibition at 0.037 µM [12]: 45% |
| NC(=O)C1CCCN1CCS(=O)(=O)NCCc1c(CCOc2ccc(C(=O)O)cc2)c2cc(Cl)ccc2n1C(c1ccccc1)c1ccccc1 (single isomer, unassigned) | 350 | 3200 | 8 |  |  | inhibition at 0.33 µM at […] [13]: 41%; inhibition at 0.33 µM at […] [14]: 41% |
| O=C(O)c1ccc(CCCc2c(CCNS(=O)(=O)CCN3CCOCC3)n(C(c3ccccc3)c3ccccc3)c3ccc(Cl)cc23)cc1 | 200 | 140 | 9 | 69 | 71 | concentration [9]: 163 nM; inhibition in vivo at 15 mg/kg [10]: 23.5% |
| O=C(O)c1ccc(OCCc2c(CCNS(=O)(=O)CCN3CCSCC3)n(C(c3ccccc3)c3ccccc3)c3ccc(Cl)cc23)cc1 |  | 180 | 6 | 76 | 66 | concentration [9]: 270 nM; inhibition in vivo at 15 mg/kg [10]: 27.9% |
| CC(c1cc2ccccc2s1)N(O)C(N)=O (stereo unspecified) [ZILEUTON] |  |  |  |  |  | Activity [15]: inactive; Activity [16]: inactive; inhibition at 0.55 µM at […] [17]: 50% |
| COc1ccc2cc([C@H](C)C(=O)O)ccc2c1 [NAPROXEN] |  |  |  |  |  | inhibition at 0.2 µM [18]: 50%; inhibition in vivo at 10 mg/kg [19]: 50%; inhibition at […] [20]: 50% |
| O=C(O)c1ccc(CCCc2c(CCNS(=O)(=O)Cc3ccc(Cl)c(Cl)c3)n(C(c3ccccc3)c3ccccc3)c3ccc(Cl)cc23)cc1 [EFIPLADIB] | 40 | 70 |  |  |  | inhibition in vivo at 15 mg/kg [10]: 51%; concentration [21]: 5.3 µM |
| CS(=O)(=O)CS(=O)(=O)NCCc1c(CCOc2ccc(C(=O)O)cc2)c2cc(Cl)ccc2n1C(c1ccccc1)c1ccccc1 | 150 | 480 |  |  |  | inhibition at 0.5 µM [22]: 100%; inhibition at 0.5 µM [23]: -47%; inhibition at 0.5 µM [24]: 100% |
| CN(C)CC1CCCCN1CCS(=O)(=O)NCCc1c(CCOc2ccc(C(=O)O)cc2)c2cc(Cl)ccc2n1C(c1ccccc1)c1ccccc1 (stereo unspecified) | 270 | 150 | 13 | 62 | 56 |  |
| O=C(O)c1ccc(OCCc2c(CCNS(=O)(=O)CCn3ncnn3)n(C(c3ccccc3)c3ccccc3)c3ccc(Cl)cc23)cc1 | 380 | 450 | 4 |  |  | IC50 [25]: 2000 nM; inhibition at 0.33 µM at […] [14]: 71%; inhibition at 0.333 µM [26]: 80% |
| O=C(O)c1ccc(OCCc2c(CCNS(=O)(=O)CSc3ccc(F)cc3F)n(C(c3ccccc3)c3ccccc3)c3ccc(Cl)cc23)cc1 | 140 | 30 | 47 |  |  | inhibition at 0.037 µM [11]: 94%; inhibition at 0.037 µM [12]: 77% |
| Cc1ccc(-c2cc(C(F)(F)F)nn2-c2ccc(S(N)(=O)=O)cc2)cc1 [CELECOXIB] |  |  |  |  |  | inhibition at 0.0005 µM [27]: 79%; inhibition at 0.0005 µM [28]: 79%; inhibition at 0.3 µM [29]: 50%; inhibition at 0.4 µM [30]: 50% |
| Cc1cc(C)n(CCS(=O)(=O)NCCc2c(CCOc3ccc(C(=O)O)cc3)c3cc(Cl)ccc3n2C(c2ccccc2)c2ccccc2)n1 | 450 | 160 | 5 | 89 | 83 |  |
